Measurements pooled from the literature.
Each line is one published result; the experiments were not run side by side.
Target: Serine/threonine-protein kinase BRSK1 (BRSK1, Homo sapiens, UniProt Q8TDC3)
One construct used (Q8TDC3 1-778): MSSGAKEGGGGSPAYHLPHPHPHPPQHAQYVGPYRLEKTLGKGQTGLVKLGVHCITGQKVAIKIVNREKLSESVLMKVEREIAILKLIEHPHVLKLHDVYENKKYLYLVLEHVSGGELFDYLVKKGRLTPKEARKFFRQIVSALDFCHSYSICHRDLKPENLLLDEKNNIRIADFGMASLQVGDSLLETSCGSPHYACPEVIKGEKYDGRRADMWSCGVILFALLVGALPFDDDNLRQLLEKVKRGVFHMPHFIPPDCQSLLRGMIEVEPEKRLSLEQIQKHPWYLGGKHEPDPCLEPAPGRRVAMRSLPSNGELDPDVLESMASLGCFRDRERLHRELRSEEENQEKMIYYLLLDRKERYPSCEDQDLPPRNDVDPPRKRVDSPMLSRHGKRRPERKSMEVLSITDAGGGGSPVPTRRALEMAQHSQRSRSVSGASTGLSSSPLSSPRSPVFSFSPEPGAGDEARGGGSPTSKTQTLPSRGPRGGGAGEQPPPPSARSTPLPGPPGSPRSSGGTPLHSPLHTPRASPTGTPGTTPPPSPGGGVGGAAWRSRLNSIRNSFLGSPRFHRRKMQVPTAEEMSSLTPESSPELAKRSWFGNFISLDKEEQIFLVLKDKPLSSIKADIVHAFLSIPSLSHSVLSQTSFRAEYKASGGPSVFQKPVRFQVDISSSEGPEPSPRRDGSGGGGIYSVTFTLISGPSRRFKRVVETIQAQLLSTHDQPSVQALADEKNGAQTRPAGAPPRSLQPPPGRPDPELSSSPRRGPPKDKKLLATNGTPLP

CCN(CC)CCNC(=O)c1c(C)[nH]c(/C=C2\C(=O)Nc3ccc(F)cc32)c1C  inhibition (enzyme activity; inhibitor; 0.3 µM): 27%
C[C@H](c1ccc(F)cc1)N(Cc1cccc(C(=O)O)c1)C(=O)c1cnc2ccccc2c1  remaining binding (cell-free assay; competition with immobilised ligand; 1 µM): 100%
CNC(=O)c1cc(Oc2ccc(NC(=O)Nc3ccc(Cl)c(C(F)(F)F)c3)cc2)ccn1  inhibition (enzyme activity; inhibitor; 0.3 µM): 17%
Oc1cccc(-c2nc(N3CCOCC3)c3oc4ncccc4c3n2)c1  remaining activity (enzyme activity; inhibitor; 10 µM): 109%
CC(C)(O)[C@H]1CC[C@H](Nc2ccc3ncc(-c4cccc(C(F)(F)F)c4)n3n2)CC1  remaining activity (enzyme activity; inhibitor; 1 µM): 98.1%
O=C(Nc1cnn(-c2csc(C(=O)NC3COC3)c2)c1)Nc1ccccc1Cl  remaining activity (enzyme activity; inhibitor; 5 µM): 85.5%
CCCCN(CCCC)C(=O)CN1C[C@@H](c2cc(OC)c3c(c2)OCO3)[C@H](C(=O)O)[C@H]1CC(C)(C)CCC  remaining binding (cell-free assay; competition with immobilised ligand; 1 µM): 88.9%
Cc1cnc(NC2CCOCC2)nc1-n1cnc(C(=O)NC(CN)c2cc(F)cc(Cl)c2)c1 (stereo not drawn)  remaining activity (enzyme activity; inhibitor; radiometric; 1 µM): 77%
Cc1ccc(C(=O)Nc2ccc(CN3CCN(C)CC3)c(C(F)(F)F)c2)cc1C#Cc1cnc2cccnn12  remaining activity (enzyme activity; inhibitor; 23.5 nM): 83%
CC(C)(C)c1nc2c(s1)c1nc(N)ncc1c1ccc(NS(=O)(=O)c3c(F)cccc3F)c(F)c12  remaining activity (enzyme activity; inhibitor; radiometric; 1 µM): 102%
CN(C)C(=O)Cn1cc(-c2nc(C3(c4ccc(-c5cnc(N)nc5)cc4)CC3)no2)cn1  remaining binding (cell-free assay; competition with immobilised ligand; 1 µM): 93%
Cn1c(=O)n(-c2ccc(C(C)(C)C#N)cc2)c2c3cc(-c4cnc5ccccc5c4)ccc3ncc21  remaining activity (enzyme activity; inhibitor; 10 µM): 85%
COc1cc2ncnc(Nc3ccc(Oc4ccccc4)cc3C)c2cc1OC  inhibition (enzyme activity; inhibitor; 1 µM): 1%
CC/C(=N\NC(=O)NCc1cccc(O)c1)c1ccc(O)c(C)c1O  inhibition (enzyme activity; inhibitor; 0.1 µM): 1.7%
CCC(=N\O)/C(C)=C/c1ccc(F)cc1  remaining binding (cell-free assay; competition with immobilised ligand; 1 µM): 100%
Cc1ccc(Nc2nccc(N(C)c3ccc4c(C)n(C)nc4c3)n2)cc1S(N)(=O)=O  inhibition (enzyme activity; inhibitor; 10 µM): 36%
O=C(Nc1cccnn1)N1CCC(=Cc2cccc(Oc3ccc(C(F)(F)F)cn3)c2)CC1  remaining binding (cell-free assay; competition with immobilised ligand; 1 µM): 73%
COc1cc2ncnc(Nc3ccc(F)c(Cl)c3)c2cc1OCCCN1CCOCC1  remaining signal (cell-free assay; 0.5 µM): 92.5%
C[C@H](c1ccnc(Nc2nc3ccc(-c4cc(N(C)C)ncn4)cc3[nH]2)c1)N1CCN(C(=O)CC(F)(F)F)CC1  remaining binding (cell-free assay; competition with immobilised ligand; 0.1 µM): 100%
Cc1sc(C(=O)NC2COC2)cc1-n1cc(NC(=O)Nc2c(F)cccc2Cl)cn1  remaining activity (enzyme activity; inhibitor; 10 µM): 87.8%
Cc1cc(C)c(-n2ccn3nc(-c4cccnc4)cc23)cc1NC(=O)c1cc(C#N)cc(S(F)(F)(F)(F)F)c1  remaining binding (cell-free assay; competition with immobilised ligand; 0.1 µM): 84%
COc1cc(Nc2cnc(C#N)c(O[C@H](C)CN(C)C)n2)ncc1-c1cnn(C)c1  remaining activity (enzyme activity; inhibitor; radiometric; 10 µM): 53%
O=C(N1CCS(=O)(=O)CC1)N1C[C@H](c2ccc(OC(F)(F)F)cc2)C[C@H](c2nc(C3CC3)no2)C1  remaining binding (cell-free assay; competition with immobilised ligand; 1 µM): 100%
O=C1Nc2ccc(Cl)cc2C1=Cc1cc(Cl)c(O)c(Cl)c1  remaining signal (cell-free assay; 0.5 µM): 81.3%
FC(F)(F)Oc1cccc(-c2cnc3ccc(-c4ccncc4)nn23)c1  activity vs control (enzyme activity; inhibitor; radiometric; 5 µM): 82%
CCCS(=O)(=O)Nc1ccc(F)c(C(=O)c2c[nH]c3ncc(-c4ccc(Cl)cc4)cc23)c1F  inhibition (enzyme activity; inhibitor; 1 µM): < 10%
N[C@@H]1CCN(c2nccc(-c3cnn4ncccc34)n2)C1  remaining binding (binding; 1 µM): 100%
